Source: PubChem
H9c2 protect – protects H9c2 cardiomyocytes from peroxide injury | AID 588492 | 0.63% of 360,000 active | protection from H2O2 cell death, % at 20 µM | H2O2 injury protection, ATPLite, 2 h;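 active means compounds giving at least 50% protection of heart cells from peroxide-induced death in the single-dose screen, raw or plate-pattern-corrected value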
Tn6 DDE FP – inhibitors of Tn6 peptide binding to human fibrin DD(E). P02675. inhibition, % at 8.3 µM. AID 720509. Fibrin DD(E) TRITC-Tn6 fluorescence polarization displacement. 0.21% of 370,000 active;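 active means inhibition above a per-campaign cutoff: mean of compounds within control limits plus 3 SD, cut at about 15% in these data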
Tn7 DDE FP – disrupts Tn7 cyclic peptide binding to fibrin D-Dimer-E complex | AID 720508 | P02675 | FP displacement of FITC-Tn7 peptide from fibrin DD(E); 0% = median of compound wells per plate | inhibition, % at 8.3 µM | 0.13% of 370,000 active;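 active means inhibition above the mean of compounds falling within the control limits plus 3 SD of them, cut at about 14% in these data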
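Measure: % inhibition scaled between sample-field median and high-control FP; Test system: human fibrin DD(E); Quantity: 2 µM final DD(E) protein; Doses: one dose, 8.3 µM nominal; Schedule: compound with protein 10 min, then 3 h after probe, room temperature; Detection: fluorescence polarization; Medium: Tris buffer with calcium and detergent, pH 7.8.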
TAG inh – inhibitors of triacylglycerol accumulation; H9c2 cells, Nile Red lipid (TAG) fluorescence; cells loaded with 200 µM oleic acid; inhibition, % at 12.5 µM; 0.66% of 230,000 active;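 active means pattern-corrected inhibition of lipid staining of at least 50% with the nuclear-stain viability signal not falling by more than 50%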
MT1-MMP act inh – blocks activation of human MT1-MMP | 0.061% of 360,000 active | GFP/RFP ratio change, % at 20 µM | AID 651647 | HT1080 RFP-PRO-GFP cells, GFP/RFP ratio fluorescence, overnight; percent of plate control window, DMSO zero;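 active means GFP/RFP ratio change of at least 30% with cell ATP level not reduced by more than half and red fluorescence within 50% of control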
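Material: RFP-PRO-GFP reporter HT1080 cells. Dosing: single-point 20 µM compound, 1% DMSO. Controls: DMSO and RFP-L50D-GFP cell wells. Timing: cells overnight before dosing, compound overnight, 37 °C, 5% CO2. Measure: GFP/RFP fluorescence ratio.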
DAGLB inh – diacylglycerol lipase beta (human) inhibition | Q8NCG7 | HEK293T DAGLB membrane lysate, EnzChek fluorogenic substrate | inhibition, % at 5.17 µM | 0.059% of 340,000 active | AID 504411; in the data active means inhibition above about 34%
Target sequence (Q8NCG7 whole entry, looked up): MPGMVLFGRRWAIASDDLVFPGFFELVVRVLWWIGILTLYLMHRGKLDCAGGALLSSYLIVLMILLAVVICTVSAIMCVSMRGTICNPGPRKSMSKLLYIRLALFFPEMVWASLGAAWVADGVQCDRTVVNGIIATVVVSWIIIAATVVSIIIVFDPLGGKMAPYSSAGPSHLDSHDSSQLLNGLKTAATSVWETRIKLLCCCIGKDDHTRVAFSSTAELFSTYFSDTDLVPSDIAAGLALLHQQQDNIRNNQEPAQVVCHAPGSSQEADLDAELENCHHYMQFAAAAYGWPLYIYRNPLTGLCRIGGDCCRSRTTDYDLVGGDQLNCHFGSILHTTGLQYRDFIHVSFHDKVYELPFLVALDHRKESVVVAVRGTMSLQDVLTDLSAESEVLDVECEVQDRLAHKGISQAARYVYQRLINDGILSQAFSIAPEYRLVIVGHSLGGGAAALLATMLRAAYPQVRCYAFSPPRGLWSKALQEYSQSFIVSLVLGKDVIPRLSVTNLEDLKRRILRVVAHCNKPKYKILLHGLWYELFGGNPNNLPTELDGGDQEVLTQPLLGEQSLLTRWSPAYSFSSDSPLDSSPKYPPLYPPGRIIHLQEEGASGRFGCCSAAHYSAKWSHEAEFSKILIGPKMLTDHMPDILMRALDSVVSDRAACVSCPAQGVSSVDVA
A number is an active result; n = inactive; x = not tested or not shown; ! = a repeat was not active. In the library only some 1.4% were active in any assay of this set; here they are far more common.

SMILES | H9c2 protect | Tn6 DDE FP | Tn7 DDE FP | TAG inh | MT1-MMP act inh | DAGLB inh
COc1cccc(-c2cc(NC=O)c3ncc(-c4cccc(C(=O)N(C)C)c4)n3c2)c1 | n | n | n | n | n | x
Cn1nc(C(=O)Nc2nc(-c3ccccn3)cs2)c2ccccc2c1=O | 55 | n | n | n | n | n
c1ccc(CN2CCN(CCCNc3ccc4nnc(-c5ccccc5)n4n3)CC2)cc1 | 79 | x | x | n | n | n
Brc1ccc(CSc2ccc3nnc(-c4cccnc4)n3n2)cc1 | 67.7 | n | n | n | n | n
Cc1ccc(N=Nc2ccc(O)c(/C=N\NC(=O)c3ccc(N)cc3)c2)cc1C | 56 | n | n | n | n | n
COc1cc(/C=N/NC(=O)c2sc(N)c(C#N)c2C)ccc1O | 54 | n | n | x | n | n
O=C(CCn1c(=O)oc2ccccc21)N(Cc1ccccc1)c1ccccc1 | 73 | n | n | n | n | n
c1cc(-c2cc3nc(NC4CCCCC4)ccn3n2)ccc1OCCN1CCOCC1 | n | n | n | n | n | x
COc1cc(C2c3cc4c(cc3OC(NNC(N)=S)C2C)OCO4)cc(OC)c1OC (centres undefined) | n | n | n | n | n | n
CCc1ccc(CN2CCC(Oc3cc(C(=O)NC4CC4)ccc3OC)CC2)cc1 | n | n | n | n | n | n
O=C(CCc1ccccc1)N[C@H]1[C@H](OC(=O)c2ccco2)CCC[C@@]12C(=O)N(Cc1ccccc1)c1ccccc12 | x | n | n | x | x | x
CCc1nnc(NC(=O)C(NC(=O)c2ccccc2Cl)C(C)C)s1 (centres undefined) | n | n | n | n | n | n
C=CCn1cnc2c(c1=O)c1nc3ccccc3nc1n2/N=C/c1cccc(OC)c1OC | 73.6 | n | n | x | n | n
CCN1CCN(Cc2ccc(NC(=O)c3cc(NC(=O)c4nccnc4N)cc(OC)c3)cc2C(F)(F)F)CC1 | n | n | n | n | n | n
COc1cccc(C2SCC(=O)N2c2ccc(C)cc2)c1OC (centres undefined) | n | n | n | x | n | n
CC1Cc2ccccc2N1C(=S)NC(=O)c1cccc(Br)c1 (centres undefined) | 68.6 | n | n | x | n | n
Oc1ccc(C2CNCCc3c2cc(O)c(O)c3Cl)cc1 (centres undefined) | 58! | n | n | n | n | n
CC(C)[C@H](NC(=O)c1ccccc1Cl)C(=O)Nc1nc(-c2ccccn2)cs1 | 70.2 | n | n | n | n | n
CC(=O)OCCCN1CCC2(CCC(c3ccccc3)CC2)C1=O (centres undefined) | x | n | n | x | x | x
CSCCCNC(=O)Cn1nc(Cc2ccncc2)c2ccccc2c1=O | x | n | n | x | x | x
O=C(COC(=O)c1ccc([N+](=O)[O-])o1)Nc1cccc(S(=O)(=O)N2CCCCC2)c1 | 53 | n | n | n | n | n
CC(C)NC(=O)[C@]1(C#N)CC(=O)N(C)[C@@H]1c1ccccc1 | x | n | n | x | x | x
CCc1ccc2nc(SCC(=O)N3CC(=O)Nc4ccccc43)c(C#N)cc2c1 | n | n | n | 51.5 | n | n
COc1cccc(-c2nnc(NC(=O)c3ccc(S(=O)(=O)N4CC(C)OC(C)C4)cc3)o2)c1 (centres undefined) | 55.5 | n | n | n | n | n
CCN(CC)S(=O)(=O)c1ccc2oc(C(=O)NCC3COc4ccccc4O3)c(C)c2c1 (centres undefined) | 54 | n | n | n | n | n
SMILES | H9c2 protect | Tn6 DDE FP | Tn7 DDE FP | TAG inh | MT1-MMP act inh | DAGLB inh
CC(=O)Nc1cccc(/C(C)=N/NC(=O)c2cccs2)c1 | 59.1 | n | n | n | n | n
COc1ccc(Nc2nc(C(=O)N3CCc4cc(OC)c(OC)cc4C3)cs2)cc1 | 73.8 | n | n | n | n | n
CN(C)S(=O)(=O)c1ccc(C(=O)Nc2nnc(-c3cccs3)o2)cc1 | n | n | n | x | n | n
Cc1cccc2sc(NNC(=O)c3cc(=O)c4ccccc4o3)nc12 | n | n | n | n | n | n
COc1cc2c(cc1OC)C(c1ccc(O)cc1)NCC2 (centres undefined) | n | n | n | n | n | n
COc1ccc(Nc2nc(C(=O)N3CCc4ccccc4C3)cs2)cc1 | n | n | n | n | n | n
O=C(CSc1nnnn1-c1ccc(F)cc1)c1ccc(O)c(O)c1 | 54 | n | n | n | n | n
CCC(=O)Nc1cccc(-c2nnc(-c3cccc(NC(=O)CC)c3)o2)c1 | 85 | n | n | x | n | n
Cc1ccc2sc(NNC(=O)c3cc(=O)c4ccccc4o3)nc2c1C | 56 | n | n | n | n | n
Cc1cc(C)nc(SCc2ccc(C(=O)N/N=C/c3ccccn3)cc2)n1 | 69.0 | n | n | n | n | n
O=C(Nc1cccc(S(=O)(=O)N2CCCCC2)c1)c1ccc([N+](=O)[O-])o1 | n | n | n | 74 | n | n
CCOC(=O)CC[C@@H]1CC[C@]2(CCCN(Cc3cccs3)C2)O1 | x | n | n | x | x | x
O=C(CCC(=O)N1CCN(S(=O)(=O)c2ccc(Cl)cc2)CC1)NCc1ccccc1 | n | n | n | x | n | n
CN1/C(=C/c2cc[n+](C)c3ccccc23)C=Cc2ccccc21 | n | x | x | n | 64 | n
Cc1ccc(-n2nc(C)c3c2OC(N)=C(C#N)C3c2ccc(F)cc2)cc1 (centres undefined) | n | n | n | x | n | n
COc1ccc(/C=N/NC(=O)c2nc(-c3ccccc3)cc(-c3ccccc3)n2)cc1O | 50.9 | n | n | x | n | n
Cc1ccc(C)c(S(=O)(=O)N2CCN(C(=O)CSc3ccccc3)CC2)c1 | n | n | n | n | n | n
O=c1cc2oc3cc(O)c(O)cc3c(-c3ccccc3O)c-2cc1O | n | x | x | x | n | n
COC(=O)[C@]12C[C@H](CC(=O)N3CCC(c4ccccc4)CC3)C(=O)N(Cc3ccc(Cl)cc3Cl)C1=C[C@H](C1CCCC1)O[C@@H]2C | x | n | n | x | x | x
O=C(C[C@@H]1C/C=C/CC[C@@H](Cc2ccc(F)cc2)C(=O)O[C@@H](c2ccccc2)CNC1=O)NCCO | 59 | n | n | n | n | n
O=C(Nc1ccc(F)cc1)Nc1c(-c2ccc(C(F)(F)F)cc2)nc2ncccn12 | x | n | n | x | x | x
O=C(c1cc(F)ccc1F)N(Cc1ccccn1)CC1CCCO1 (centres undefined) | x | n | n | x | x | x
COc1ccc(Cc2nnc(N/N=C/c3ccc(O)cc3O)[nH]c2=O)cc1OC | 51.9 | n | n | x | n | n
O=C(O)c1ccc(NC2=C/C(=N/S(=O)(=O)c3cccs3)c3ccccc3C2=O)cc1 | n | n | n | n | n | n
